Reference: ChEMBL document CHEMBL2093137, “WHO-TDR NTD Screening”
Values after ≈ are worked out from the molar mass of the structure shown.

What was measured:
Brugia malayi = assay: WHO-TDR: Lymphatic Filariasis; format: functional; parameters: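 tested at 10 µM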
Summary of the method: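 In a whole-organism assay, Brugia malayi microfilariae were screened against a diverse Life Chemicals library that had been filtered for drug-likeness and reactive groups. That library comprised 10,000 compounds. Activity is expressed as percent inhibition and as IC50.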

Trypanosoma cruzi = assay: WHO-TDR: Chagas disease; format: functional, organism-based, Homo sapiens; conditions: MRC5
Summary of the method: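 Intracellular amastigotes of the Trypanosoma cruzi Tulahuen CL2 beta-galactosidase strain, grown in MRC-5SV2 human lung fibroblast host cells, were tested in a whole-organism screen. The compounds came from a 10,000-member diverse Life Chemicals library that had been filtered for drug-likeness and reactive groups. Previously published standard procedures were followed, with a reference drug as positive control, and potency is reported as IC50.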

[1] = WHO-TDR: Cytotoxicity; format: toxicity, cell-based; conditions: human, MRC5 cells
[2] = tested on: Trypanosoma brucei brucei; assay: WHO-TDR: Human African Trypanosomiasis (HAT); format: functional, organism-based; conditions: Squib-427
Summary of the method: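 Whole-organism screen of a 10,000-compound diverse library from Life Chemicals, filtered for drug-likeness and reactive groups, against bloodstream forms of Trypanosoma brucei Squib 427 strain. The assay followed previously published standard procedures, with reference drugs as positive controls. Antiparasitic potency is reported as IC50.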

Plasmodium falciparum K1 = assay: WHO-TDR: Malaria; format: functional, organism-based, Homo sapiens; conditions: Erythrocyte
Summary of the method: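 Whole-organism screen of a 10,000-compound diverse library from Life Chemicals, filtered for drug-likeness and reactive groups, against intra-erythrocytic Plasmodium falciparum K1 strain in human red blood cells. The assay followed previously published standard procedures, with a reference drug as positive control. Antiplasmodial potency is reported as IC50.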

Schistosoma mansoni = assay: WHO-TDR: Schistosomiasis; format: functional; parameters: concentration or dose not given beside the values
Summary of the method: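 In this whole-organism assay, larval and/or adult worms of Schistosoma mansoni (Puerto Rican strain) were exposed to compounds from a diverse Life Chemicals library of 10,000 members. A reference drug served as positive control. Activity is stated as percent inhibition and IC50.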

Leishmania infantum = assay: WHO-TDR: Leishmaniasis; format: functional, organism-based, Mus musculus; conditions: Macrophage
Summary of the method: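 Whole-organism screen of a 10,000-compound diverse library from Life Chemicals, filtered for drug-likeness and reactive groups, against intracellular amastigotes of Leishmania infantum MHOM/MA(BE)/67 in murine peritoneal macrophage host cells. The assay followed previously published standard procedures, with a reference drug as positive control. Antiparasitic potency is reported as IC50.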

Onchocerca ochengi = assay: WHO-TDR: Onchocerciasis; format: functional; parameters: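 at 12.5 µM on microfilariae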
Summary of the method: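 Microfilariae of Onchocerca ochengi or Onchocerca lienalis, animal pathogens standing in for the human parasite, were exposed to compounds in a whole-organism screen. The compounds came from a 10,000-compound diverse Life Chemicals library filtered for drug-likeness and reactive groups. Results are expressed as percent inhibition and IC50.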

SMILES | % Inhibition (Brugia malayi) | IC50 (Trypanosoma cruzi) | IC50 [1] | IC50 [2] | IC50 (Plasmodium falciparum K1) | % Inhibition (Schistosoma mansoni) | IC50 (Leishmania infantum) | % Inhibition (Onchocerca ochengi)
CC1CCc2[nH]nc(-c3nc(-c4ccc(Cl)cc4)no3)c2C1 (stereo not drawn) | 0% | 5.55 µg/mL (≈ 17.6 µM) | > 9.44 µg/mL | > 9.44 µg/mL | > 9.44 µg/mL | 0% | > 9.44 µg/mL | 100%
COc1ccc2nc(-c3ccc(OC)c(NC(=O)c4c(F)cccc4Cl)c3)cn2n1 | 0% | > 12.8 µg/mL | > 12.8 µg/mL | > 12.8 µg/mL | > 12.8 µg/mL | 0% | 0.415 µg/mL (≈ 0.972 µM) | 0%
O=c1ccc(-c2ccc(F)cc2)nn1CCCNS(=O)(=O)c1cc(F)ccc1F | 0% | > 12.7 µg/mL | 3.28 µg/mL (≈ 7.74 µM) | 4.24 µg/mL (≈ 10 µM) | > 12.7 µg/mL | 0% | > 12.7 µg/mL | 100%
COc1ccc(-c2nnc(NC(=O)c3ccn(C)n3)o2)cc1OC | 0% | > 9.88 µg/mL | 1.41 µg/mL (≈ 4.28 µM) | > 9.88 µg/mL | > 9.88 µg/mL | 25% | > 9.88 µg/mL | 100%
O=C(c1ccc(F)c(F)c1)N1CCN(c2nccn2-c2cccc(Cl)c2)CC1 | 0% | 11.4 µg/mL (≈ 28.2 µM) | > 13.2 µg/mL | 3.83 µg/mL (≈ 9.51 µM) | > 13.2 µg/mL | 0% | 4.27 µg/mL (≈ 10.6 µM) | 100%
O=C(Nc1nc(-c2ccc3c(c2)OCCO3)cs1)C1CCN(S(=O)(=O)c2ccc(Cl)cc2)CC1 | 0% | 0.697 µg/mL (≈ 1.34 µM) | 2.74 µg/mL (≈ 5.28 µM) | 0.586 µg/mL (≈ 1.13 µM) | 8.56 µg/mL (≈ 16.5 µM) | 0% | > 15.6 µg/mL | 50%
COc1cccc(C2C(S(=O)(=O)c3ccc(C)cc3)=C(O)C(=O)N2c2ccc(C)cc2)c1 (stereo not drawn) | 20% | > 13.5 µg/mL | > 13.5 µg/mL | > 13.5 µg/mL | > 13.5 µg/mL | 0% | > 13.5 µg/mL | 100%
CC(C)CC(=O)NCCOc1ccc2nnc(-c3ccccc3)n2n1 | 33.33% | > 10.2 µg/mL | > 10.2 µg/mL | > 10.2 µg/mL | > 10.2 µg/mL | 16.7% | 0.33 µg/mL (≈ 0.972 µM) | 0%
CCOC(=O)c1sc(NC(=O)C2CCCCN2S(C)(=O)=O)cc1C (stereo not drawn) | 0% | 3.69 µg/mL (≈ 9.86 µM) | > 11.2 µg/mL | 3.82 µg/mL (≈ 10.2 µM) | > 11.2 µg/mL | 0% | > 11.2 µg/mL | 100%
Cc1ccc(S(=O)(=O)N(CC(O)CNCc2ccco2)c2ccc(F)cc2)cc1 (stereo not drawn) | 0% | 5.67 µg/mL (≈ 13.5 µM) | > 16.2 µg/mL | 5.19 µg/mL (≈ 12.4 µM) | 1.27 µg/mL (≈ 3.04 µM) | 0% | > 16.2 µg/mL | 100%
CCCCC1CCC(C(=O)NCCn2nc(-c3ccncc3)ccc2=O)CC1 (stereo not drawn) | 0% | 6.12 µg/mL (≈ 16 µM) | 11 µg/mL (≈ 28.7 µM) | > 11.5 µg/mL | > 11.5 µg/mL | 0% | 0.371 µg/mL (≈ 0.97 µM) | 0%
COc1cccc(NC(=O)NCCNc2ccc(Nc3cccc(C)n3)nn2)c1 | 0% | > 11.8 µg/mL | > 11.8 µg/mL | 4.13 µg/mL (≈ 10.5 µM) | 4.98 µg/mL (≈ 12.6 µM) | 0% | > 11.8 µg/mL | 100%
CCn1nc(C(=O)Nc2nnc(CCSc3ccccc3)o2)cc1C | 0% | > 10.7 µg/mL | > 10.7 µg/mL | > 10.7 µg/mL | > 10.7 µg/mL | 0% | > 10.7 µg/mL | 100%
O=C(Nc1ccc(SCC(=O)N2CCc3ccccc32)nn1)c1ccccc1F | 0% | > 12.3 µg/mL | > 12.3 µg/mL | > 12.3 µg/mL | > 12.3 µg/mL | 0% | 0.397 µg/mL (≈ 0.972 µM) | 0%
COc1ccc(C)c2sc(N(CCCn3ccnc3)C(=O)Cc3ccccc3)nc12 | 0% | 0.644 µg/mL (≈ 1.53 µM) | 4.07 µg/mL (≈ 9.68 µM) | 3.3 µg/mL (≈ 7.85 µM) | 0.615 µg/mL (≈ 1.46 µM) | 0% | > 13.7 µg/mL | 100%
CC(C)CC(=O)N1CCN(c2ccc(-c3ccccn3)nn2)CC1 | 33.33% | 0.763 µg/mL (≈ 2.34 µM) | 3.86 µg/mL (≈ 11.9 µM) | 3.09 µg/mL (≈ 9.49 µM) | 1.13 µg/mL (≈ 3.46 µM) | 25% | 3.09 µg/mL (≈ 9.49 µM) | 100%

SMILES | % Inhibition (Brugia malayi) | IC50 (Trypanosoma cruzi) | IC50 [1] | IC50 [2] | IC50 (Plasmodium falciparum K1) | % Inhibition (Schistosoma mansoni) | IC50 (Leishmania infantum) | % Inhibition (Onchocerca ochengi)
O=C(Nc1nnc(Cc2cccs2)o1)c1cc(Cl)sc1Cl | 0% | 0.632 µg/mL (≈ 1.75 µM) | 0.967 µg/mL (≈ 2.68 µM) | 0.342 µg/mL (≈ 0.949 µM) | > 10.8 µg/mL | 0% | > 10.8 µg/mL | 0%
Cc1ccc(-n2ccnc2N2CCN(C(=O)c3ccc4ccccc4c3)CC2)cc1 | 0% | 2.67 µg/mL (≈ 6.73 µM) | 2.65 µg/mL (≈ 6.67 µM) | 4.21 µg/mL (≈ 10.6 µM) | 4.25 µg/mL (≈ 10.7 µM) | 8.3% | 2.56 µg/mL (≈ 6.45 µM) | 100%
Cc1noc(C)c1CCc1nc(-c2ccc(Cl)cc2)no1 | 0% | 2.88 µg/mL (≈ 9.49 µM) | 3.27 µg/mL (≈ 10.8 µM) | > 9.11 µg/mL | 4.72 µg/mL (≈ 15.5 µM) | 0% | > 9.11 µg/mL | 100%
CCc1ccc(S(=O)(=O)N2CCN(c3ccc(Nc4ccccn4)nn3)CC2)cc1 | 0% | > 12.7 µg/mL | > 12.7 µg/mL | > 12.7 µg/mL | 2.8 µg/mL (≈ 6.6 µM) | 0% | 0.412 µg/mL (≈ 0.97 µM) | 0%
Cc1cccc2sc(N(CCCn3ccnc3)C(=O)c3ccc(Cl)s3)nc12 | 0% | 1.22 µg/mL (≈ 2.93 µM) | 5.04 µg/mL (≈ 12.1 µM) | > 13.6 µg/mL | 0.619 µg/mL (≈ 1.48 µM) | 0% | > 13.6 µg/mL | 100%
Cc1ccc(Cn2c(CO)cnc2SCC(=O)Nc2cccc3ccccc23)cc1 | 25% | > 12.5 µg/mL | > 12.5 µg/mL | > 12.5 µg/mL | > 12.5 µg/mL | 0% | > 12.5 µg/mL | 100%
Cn1ccnc1N1CCN(CC(=O)Nc2ccccc2C(F)(F)F)CC1 | 0% | > 11 µg/mL | > 11 µg/mL | > 11 µg/mL | > 11 µg/mL | 0% | 0.357 µg/mL (≈ 0.972 µM) | 0%
CC(=O)N1CCc2ccc(NC(=O)c3ccc(C(C)(C)C)cc3)cc21 | 0% | 0.3 µg/mL (≈ 0.892 µM) | > 10.1 µg/mL | > 10.1 µg/mL | > 10.1 µg/mL | 16.7% | > 10.1 µg/mL | 0%
O=C(c1ccc(F)cc1F)N1CCN(c2ccc(-c3cccnc3)nn2)CC1 | 33.33% | > 11.4 µg/mL | > 11.4 µg/mL | > 11.4 µg/mL | > 11.4 µg/mL | 0% | 0.37 µg/mL (≈ 0.97 µM) | 0%
O=S(=O)(c1cccc(F)c1)N1CCN(c2ccc(-c3ccncc3)nn2)CC1 | 33.33% | > 12 µg/mL | > 12 µg/mL | > 12 µg/mL | > 12 µg/mL | 0% | 0.388 µg/mL (≈ 0.971 µM) | 0%
Cc1ccc(NC(=O)CN2CCN(c3nccn3-c3ccccc3F)CC2)cc1 | 0% | 11.2 µg/mL (≈ 28.6 µM) | > 11.8 µg/mL | 5.48 µg/mL (≈ 13.9 µM) | 6.19 µg/mL (≈ 15.7 µM) | 0% | > 11.8 µg/mL | 100%
O=C(CSC1=Nc2cccnc2Nc2ccccc21)Nc1ccc(OC(F)(F)F)cc1 | 0% | > 13.3 µg/mL | > 13.3 µg/mL | > 13.3 µg/mL | 13.3 µg/mL (≈ 30 µM) | 0% | > 13.3 µg/mL | 100%
O=C(CCSc1ccccc1)NCCOc1ccc2nnc(-c3ccc(F)cc3)n2n1 | 33.33% | > 13.1 µg/mL | > 13.1 µg/mL | > 13.1 µg/mL | > 13.1 µg/mL | 41.7% | 0.425 µg/mL (≈ 0.971 µM) | 0%
O=C(Cc1csc(NC(=O)c2ccc[nH]c2=O)n1)Nc1ccc(Cl)cc1 | 20% | > 11.7 µg/mL | > 11.7 µg/mL | > 11.7 µg/mL | > 11.7 µg/mL | 0% | 0.378 µg/mL (≈ 0.972 µM) | 0%
CC1Cc2ccccc2N1C(=O)Cc1csc(NC(=O)c2ccc[nH]c2=O)n1 (stereo not drawn) | 20% | > 11.8 µg/mL | > 11.8 µg/mL | > 11.8 µg/mL | > 11.8 µg/mL | 100% | > 11.8 µg/mL | 50%
